Source: article PMC8123931 (Nature chemical biology, 2020)
Like-named read-outs stand apart in the source and are kept apart here.

Tests used:
EGFR L858R/T790M/C797S [1] = molecular target: T1, EGFR L858R/T790M/C797S (Homo sapiens, UniProt P00533, C797S/L858R/T790M); experiment: MaMTH-DS assay and screen, EGFR L858R/T790M/C797S bait with Shc1 prey; format: cell-based
MaMTH stable bait cells = experiment: Reporter cell viability; format: cell-based
Outline: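 MaMTH stable bait cells seeded at 10,000 cells/well in 96-well plates. Next day treated across a dose range of test compound, with 0.5 μg/mL tetracycline to induce bait expression. Viability measured by CellTiter-Glo luminescence after 72 h of drug exposure.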

[2] = test system: PC9 EGFR ex19del/T790M/C797S cells; experiment: Western analysis of EGFR activation and downstream signalling; format: cell-based; settings: for EGFR activation and signalling through ERK and AKT: 20 µM; for EGFR activation and signalling through ERK and AKT / EGFR phosphorylation/activation / phosphorylation of downstream signalling partners: 2 hours treatment; for EGFR phosphorylation/activation: compared with PC9 ex19del cells; for phosphorylation of downstream signalling partners: triple mutant cells; for potency towards mutant EGFR relative to EMI1: 10 µM dose
wild-type EGFR = wild-type EGFR (Homo sapiens, UniProt P00533); experiment: In vitro kinase assay, recombinant kinase domain; format: biochemical; settings: 100 µM ATP
EGFR L858R = EGFR L858R (Homo sapiens, UniProt P00533, L858R); experiment: In vitro kinase assay, recombinant EGFR single mutant; format: biochemical; settings: compared with triple mutants
EGFR ex19del = experiment: as above; format: biochemical; settings: compared with triple mutants
EGFR ex19del/T790M = EGFR ex19del/T790M (Homo sapiens, UniProt P00533, DEL746-750/T790M); experiment: In vitro kinase assay, recombinant EGFR double mutant; format: biochemical
EGFR L858R/T790M = EGFR L858R/T790M (Homo sapiens, UniProt P00533, L858R/T790M); experiment: as above; format: biochemical
[3] = test system: PC9 EGFR ex19del/T790M/C797S cells; experiment: Caspase 3 and 7 assay; format: cell-based; settings: 72 hours of drug treatment
A549 EGFR WT cells = experiment: Caspase 3 and 7 assay; format: cell-based; settings: 72 hours of drug treatment
Outline: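 A549 cells were plated in 384-well plates at 5,000 cells per well and exposed to test compound for 72 h. Caspase 3 and 7 activity was then read by luminescence using the Caspase-Glo 3/7 reagent.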

[4] = test system: PC9 EGFR ex19del/T790M/C797S organoids; experiment: Organoid viability assay; format: cell-based
[5] = test system: HEK293 EGFR L858R/T790M/C797S cells; experiment: EGFR localization and endosomal trafficking; format: cell-based
HEK293 EGFR WT cells = experiment: EGFR localization and endosomal trafficking; format: cell-based; settings: 1 µM compound, 30 minutes EGF
[6] = test system: HEK293 EGFR L858R/T790M/C797S cells; experiment: Cell surface biotinylation assay; format: cell-based; settings: 5 µM compound, 2 hours
EGFR L858R/T790M/C797S [7] = molecular target: T1, EGFR L858R/T790M/C797S; experiment: In vitro kinase assay, recombinant kinase domain; format: biochemical; settings: 100 µM ATP
EGFR ex19del/T790M/C797S = EGFR ex19del/T790M/C797S (Homo sapiens, UniProt P00533, C797S/DEL746-750/T790M); experiment: In vitro kinase assay, recombinant kinase domain; format: biochemical; settings: 100 µM ATP
[8] = test system: PC9 EGFR ex19del/T790M/C797S cells; experiment: Microtubule imaging; format: cell-based
AXL = molecular target: T2, AXL (Homo sapiens, UniProt P30530); experiment: MaMTH-DS assay, AXL bait with Shc1 prey; format: cell-based; settings: dose response
T2 sequence (P30530 26-894): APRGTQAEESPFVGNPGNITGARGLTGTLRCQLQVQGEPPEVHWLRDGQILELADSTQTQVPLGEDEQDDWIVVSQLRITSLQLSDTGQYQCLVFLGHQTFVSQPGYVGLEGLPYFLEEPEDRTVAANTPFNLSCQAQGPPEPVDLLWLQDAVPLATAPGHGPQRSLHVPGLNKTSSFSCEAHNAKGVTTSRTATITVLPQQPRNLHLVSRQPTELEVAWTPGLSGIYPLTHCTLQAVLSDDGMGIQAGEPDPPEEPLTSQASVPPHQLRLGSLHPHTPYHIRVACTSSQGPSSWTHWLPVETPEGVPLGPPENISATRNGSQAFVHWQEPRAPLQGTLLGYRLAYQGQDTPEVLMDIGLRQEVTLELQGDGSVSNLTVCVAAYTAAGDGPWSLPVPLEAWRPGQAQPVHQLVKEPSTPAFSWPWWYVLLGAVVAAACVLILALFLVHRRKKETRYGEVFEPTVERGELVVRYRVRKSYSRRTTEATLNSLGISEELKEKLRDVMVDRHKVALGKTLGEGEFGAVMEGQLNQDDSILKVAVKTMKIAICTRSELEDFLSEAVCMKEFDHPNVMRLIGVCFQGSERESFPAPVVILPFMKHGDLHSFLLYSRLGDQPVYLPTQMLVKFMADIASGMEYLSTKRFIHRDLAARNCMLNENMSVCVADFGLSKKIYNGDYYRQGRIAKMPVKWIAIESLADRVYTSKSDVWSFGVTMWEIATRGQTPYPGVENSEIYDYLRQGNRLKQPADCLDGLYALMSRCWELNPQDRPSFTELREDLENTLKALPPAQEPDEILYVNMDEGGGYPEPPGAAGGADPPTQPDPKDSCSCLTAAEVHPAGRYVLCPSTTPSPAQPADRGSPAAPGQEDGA

[9] = test system: RTK bait (MET, FGFR4, AXL, ALK, EGFR); settings: for bait expression: EGFR WT and mutant baits
ALK = ALK (Homo sapiens, UniProt Q9UM73); settings: dose response
Sequence of ALK (Q9UM73 19-1620): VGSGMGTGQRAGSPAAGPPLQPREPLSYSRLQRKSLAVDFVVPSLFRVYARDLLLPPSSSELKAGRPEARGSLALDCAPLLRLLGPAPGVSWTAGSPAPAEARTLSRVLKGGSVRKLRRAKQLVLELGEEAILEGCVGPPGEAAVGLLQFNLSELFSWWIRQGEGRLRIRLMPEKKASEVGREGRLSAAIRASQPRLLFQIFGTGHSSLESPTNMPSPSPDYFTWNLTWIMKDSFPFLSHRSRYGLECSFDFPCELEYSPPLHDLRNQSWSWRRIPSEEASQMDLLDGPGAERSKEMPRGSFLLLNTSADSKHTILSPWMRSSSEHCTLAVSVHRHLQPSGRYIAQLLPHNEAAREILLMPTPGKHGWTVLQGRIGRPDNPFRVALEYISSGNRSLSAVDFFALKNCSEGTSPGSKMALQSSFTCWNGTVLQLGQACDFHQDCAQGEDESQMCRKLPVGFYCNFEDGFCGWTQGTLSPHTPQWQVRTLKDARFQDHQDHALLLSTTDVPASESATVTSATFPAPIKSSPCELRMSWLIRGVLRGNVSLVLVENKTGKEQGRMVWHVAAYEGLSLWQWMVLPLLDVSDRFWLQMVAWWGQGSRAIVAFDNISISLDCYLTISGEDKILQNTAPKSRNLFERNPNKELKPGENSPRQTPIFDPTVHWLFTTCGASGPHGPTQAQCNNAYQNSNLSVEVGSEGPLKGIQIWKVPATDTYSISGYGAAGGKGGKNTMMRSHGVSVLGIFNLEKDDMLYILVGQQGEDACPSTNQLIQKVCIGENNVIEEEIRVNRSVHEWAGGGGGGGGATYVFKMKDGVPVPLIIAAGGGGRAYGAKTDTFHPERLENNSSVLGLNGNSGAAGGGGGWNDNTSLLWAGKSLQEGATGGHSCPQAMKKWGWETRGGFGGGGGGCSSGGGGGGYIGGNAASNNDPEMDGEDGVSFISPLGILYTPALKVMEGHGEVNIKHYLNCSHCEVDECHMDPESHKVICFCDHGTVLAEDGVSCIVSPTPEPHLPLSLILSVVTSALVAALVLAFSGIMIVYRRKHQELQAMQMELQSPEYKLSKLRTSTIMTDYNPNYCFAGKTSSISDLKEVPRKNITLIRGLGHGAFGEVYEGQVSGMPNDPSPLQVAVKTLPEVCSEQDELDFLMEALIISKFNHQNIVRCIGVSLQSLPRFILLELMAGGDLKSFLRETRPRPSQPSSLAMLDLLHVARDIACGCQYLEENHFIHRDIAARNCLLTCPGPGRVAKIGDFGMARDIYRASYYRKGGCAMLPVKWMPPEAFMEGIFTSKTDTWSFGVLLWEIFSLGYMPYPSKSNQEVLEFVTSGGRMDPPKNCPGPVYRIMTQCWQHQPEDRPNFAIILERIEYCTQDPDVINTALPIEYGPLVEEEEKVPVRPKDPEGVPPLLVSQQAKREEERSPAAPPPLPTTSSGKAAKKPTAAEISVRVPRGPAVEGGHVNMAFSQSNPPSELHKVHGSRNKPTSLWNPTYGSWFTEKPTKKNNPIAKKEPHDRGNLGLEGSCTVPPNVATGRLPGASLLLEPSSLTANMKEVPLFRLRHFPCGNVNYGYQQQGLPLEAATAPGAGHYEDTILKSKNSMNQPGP

In the case of `CC1(COc2ccc3c(c2)ncn3-c2ccc3cccc(N4CCC(N)CC4)c3n2)COC1` [crenolanib], the “interaction of Shc1 with EGFR L858R/T790M/C797S (in words)” value (“interaction of Shc1” for short) (EGFR L858R/T790M/C797S [1]) is reported as “none were found to target the EGFR C797S triple mutant”.
`C[C@@H](Oc1cc(-c2cnn(C3CCNCC3)c2)cnc1N)c1c(Cl)ccc(F)c1Cl` [crizotinib] was tested, and the reporter cell viability (MaMTH stable bait cells; MET bait cells) was “not due to a loss in cell viability”.
With `C=CC(=O)Nc1cccc(C)c1Nc1ncc2cc(-c3c(Cl)c(OC)cc(OC)c3Cl)ccc2n1` [BLU9931] the reporter cell viability (MaMTH stable bait cells; FGFR4 bait cells) was “no effect on reporter cell viability”.
For `COc1cc(OC)c(/C=C/S(=O)(=O)Cc2ccc(OC)c(NCC(=O)O)c2)c(OC)c1` [Rigosertib], the “EGFR activation and signalling through ERK and AKT” value [2] was “not evident”.
With `CO[C@@H]1[C@H](N(C)C(=O)c2ccccc2)C[C@H]2O[C@]1(C)n1c3ccccc3c3c4c(c5c6ccccc6n2c5c31)C(=O)NC4` [midostaurin] the “interaction of Shc1” value (EGFR L858R/T790M/C797S [1]) was “robust, dose-dependent inhibition”, the “activity towards triple mutants compared with WT EGFR” value (wild-type EGFR) was “significantly more potent activity towards the mutants than WT EGFR” and the “activity against single mutant” value (EGFR L858R) was “less effective”. The “activity against single mutant” value (EGFR ex19del) was “less effective”, the “activity against double mutant” value (EGFR ex19del/T790M) was “moderate to strong activity” and the “activity against double mutant” value (EGFR L858R/T790M) was “moderate to strong activity”. The “caspase 3/7 activity” value [3] was “induced caspase 3 and 7 activity”, the “caspase 3/7 activity” value (A549 EGFR WT cells) was “not in A549 epithelial cells carrying EGFR WT” and the EGFR phosphorylation/activation [2] was “reduced EGFR phosphorylation/activation in PC9 ex19del/T790M/C797S triple mutant cells more strongly”. The “phosphorylation of downstream signalling partners” value [2] was “more potently reducing pAKT and pERK levels”, the “organoid viability / growth” value [4] was “potently affected the growth of PC9 triple mutant organoids” and the “EGF accumulation in EEA1-positive early endosomes” value (from here on “EGF accumulation”) ([5]; 1 µM compound, 30 minutes EGF) was “significantly reduced EGF accumulation in EEA1-positive early endosomes”. The “overall amount of EGFR pY1068 localized to EEA1-positive endosomes” value ([5]; 1 µM compound, 30 minutes EGF) was “significantly reduced the overall amount of EGFR pY1068 localized to EEA1-positive endosomes”, the “average amount of activated EGFR per endosome” value ([5]; 30 min EGF) was “reduced the amount of activated EGFR per endosome” and the “number of early endosomes carrying activated EGFR” value ([5]; 30 min EGF) was “had no effect on total endosome number”. For the same compound, the “EGF accumulation” value (HEK293 EGFR WT cells) was “A similar effect was observed for EGFR WT cells but to a lesser degree”, the “overall amount of EGFR pY1068 localized to EEA1-positive endosomes” value (HEK293 EGFR WT cells) was “not in EGFR WT” and the “surface levels of EGFR” value [6] was “not observed”.
For `CCc1nc(C(N)=O)c(Nc2ccc(N3CCC(N4CCN(C)CC4)CC3)c(OC)c2)nc1NC1CCOCC1` [gilteritinib], the “interaction of Shc1” value (EGFR L858R/T790M/C797S [1]) was “potent and highly specific inhibitor of the EGFR triple mutant”, the “activity towards triple mutants compared with WT EGFR” value (wild-type EGFR) was “significantly more potent activity towards the mutants than WT EGFR” and the “IC50 values, inhibition of kinase domain (in words)” value (EGFR L858R/T790M/C797S [7]) was “low nanomolar range”. For the same compound, the “IC50 values, inhibition of kinase domain (in words)” value (EGFR ex19del/T790M/C797S) was “low nanomolar range”, the “activity against single mutant” value (EGFR L858R) was “less effective” and the “activity against single mutant” value (EGFR ex19del) was “less effective”. For the same compound, the “activity against double mutant” value (EGFR ex19del/T790M) was “moderate to strong activity”, the “activity against double mutant” value (EGFR L858R/T790M) was “moderate to strong activity” and the “caspase 3/7 activity” value [3] was “induced caspase 3 and 7 activity”. For the same compound, the “caspase 3/7 activity” value (A549 EGFR WT cells) was “not in A549 epithelial cells carrying EGFR WT”, the EGFR phosphorylation/activation [2] was “reduced EGFR phosphorylation/activation in PC9 ex19del/T790M/C797S triple mutant cells more strongly” and the “phosphorylation of downstream signalling partners” value [2] was “more potently reducing pAKT levels”. The “organoid viability / growth” value [4] was “potently affected the growth of PC9 triple mutant organoids”.
With `CC(=O)O[C@@]12CO[C@@H]1C[C@H](O)[C@@]1(C)C(=O)[C@H](O)C3=C(C)[C@@H](OC(=O)[C@H](O)[C@@H](NC(=O)OC(C)(C)C)c4ccccc4)C[C@@](O)([C@@H](OC(=O)c4ccccc4)[C@H]21)C3(C)C` [Docetaxel] the “EGFR activation and signalling through ERK and AKT” value [2] was “not evident”.
`CCN(CC)c1ccc2cc(-c3nc4cc(C)ccc4o3)c(=O)oc2c1` [EMI48] was tested, and the “potency towards mutant EGFR relative to EMI1” value [2] was “greater potency towards mutant EGFR than EMI1” and the “interphase microtubules and spindle formation” value [8] was “did not affect interphase microtubules, nor have an effect on spindle formation”.
With `C#Cc1cccc(Nc2ncnc3cc(OCCOC)c(OCCOC)cc23)c1` [erlotinib] the “AXL activity (interaction with Shc1)” value (AXL) was “not erlotinib control”, the reporter cell viability (MaMTH stable bait cells; EGFR WT and mutant bait cells) was “not due to a reduction in reporter cell viability” and the bait expression [9] was “no effect of TKIs on bait expression”.
In the case of `COc1cc2c(c(OC)c1OC)-c1ccc(OC)c(=O)cc1[C@@H](NC(C)=O)CC2` [Colchicine], the “EGFR activation and signalling through ERK and AKT” value [2] is reported as “not evident”.
`COC(=O)Nc1nc2ccc(C(=O)c3cccs3)cc2[nH]1` [Nocodazole] was tested, and the “EGFR activation and signalling through ERK and AKT” value [2] was “not evident”.
In the case of `CCN(CC)c1cc2oc(=O)c(-c3nc4ccccc4o3)cc2cc1C` [EMI56], the “potency towards mutant EGFR relative to EMI1” value [2] is reported as “greater potency towards mutant EGFR than EMI1” and the “interphase microtubules and spindle formation” value [8] is reported as “did not affect interphase microtubules, nor have an effect on spindle formation”.
With `COc1cc(N2CCC(N3CCN(C)CC3)CC2)ccc1Nc1ncc(Cl)c(Nc2ccccc2P(C)(C)=O)n1` [brigatinib] the reporter cell viability (MaMTH stable bait cells; ALK bait cells) was “cell viability was unaffected”, the “ALK activity (interaction with Shc1)” value (ALK) was “strongly reduced, in a dose-dependent manner” and the bait expression level ([9]; ALK bait) was “not altered by compound”.
In the case of `C=CC(=O)Nc1cc(Nc2nccc(-c3cn(C)c4ccccc34)n2)c(OC)cc1N(C)CCN(C)C` [osimertinib], the reporter cell viability (MaMTH stable bait cells; EGFR WT and mutant bait cells) is reported as “not due to a reduction in reporter cell viability”, the “organoid viability / growth” value [4] is reported as “has no effect” and the “EGF accumulation” value ([5]; 1 µM compound, 30 minutes EGF) is reported as “had no effect”. The “surface levels of EGFR” value [6] was “not observed” and the bait expression [9] was “no effect of TKIs on bait expression”.
For `CC(C)(C)c1cc(NC(=O)Nc2ccc(-c3cn4c(n3)sc3cc(OCCN5CCOCC5)ccc34)cc2)no1` [quizartinib], the “interaction of Shc1” value (EGFR L858R/T790M/C797S [1]) was “none were found to target the EGFR C797S triple mutant”.
In the case of `COc1cc2c(Oc3ccc(NC(=O)C4(C(=O)Nc5ccc(F)cc5)CC4)cc3F)ccnc2cc1OCCCN1CCOCC1` [foretinib], the “AXL activity (interaction with Shc1)” value (AXL) is reported as “strongly reduced, in a dose-dependent manner”, the reporter cell viability (MaMTH stable bait cells; AXL bait cells) is reported as “cell viability was unaffected” and the bait expression level ([9]; AXL bait) is reported as “not altered by compound”.
